Data set [1] in a line: Metabolic stability in pooled SD rat liver microsomes. The data set is classed as in vitro ADME. Conditions: for half-life at 1 μM: SD, rat, pooled rat liver microsomes, pH 7.4. Summed up: (§1)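 Pooled liver microsomes (CD-1 mouse, SD rat or human) at 0.5 mg/mL, with 1 μM test compound, 1.7 mM β-NADPH and 3.3 mM MgCl2 in 0.1 M phosphate pH 7.4, 37°C, DMSO <0.1% final. Samples at 0, 5, 10, 15, 30, 45, 60 min were quenched in cold acetonitrile with internal standard. Parent remaining measured by negative-ion MRM LC–MS/MS. t1/2 from ln(remaining) versus time. Controls: no-NADPH, verapamil.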

A short description of data set [2]: Metabolic stability in pooled CD-1 mouse liver microsomes. It counts as in vitro ADME. As to conditions: for half-life at 1 μM: CD-1, mouse, pooled mouse liver microsomes, pH 7.4. Summed up: as §1
(In general: Liver microsomes are vesicles of endoplasmic reticulum, rich in cytochrome P450 enzymes.)

Data set [3] is described as follows: Metabolic stability in pooled human liver microsomes. It counts as in vitro ADME. As to conditions: for half-life at 1 μM: human, pooled human liver microsomes, pH 7.4. The essentials:
as §1

Another data set concerns obese mice. Conditions: earlier work of the authors; cited from earlier work.

As a reminder, the half-life is the time in which the quantity being followed falls by half. Higher therefore signals slow decline. As for `[2H]CC([2H])(C)c1ccc2oc3nc(N)c(C(=O)O)cc3c(=O)c2c1` (stereo not shown) [Compound 5, 2-Amino-5-oxo-7-(propan-2-yl-1,2-d2)-5H-chromeno[2,3-b]pyridine-3-carboxylic acid], the half-life at 1 μM in data set [1], in data set [2] and in data set [3] was greater than 1 h each time. In addition, in data set [1] (rat liver microsomes), the “stability relative to amlexanox” value is reported as “more stable than amlexanox (1)”.

Turning to `CC(C)c1ccc2oc3nc(N)c(C(=O)O)cc3c(=O)c2c1` [Compound 1, amlexanox], the “effects in obese mice” value with obese mice is “weight loss in obese mice, improved insulin sensitivity, and reduced hepatic steatosis and inflammation”. In addition, the half-life at 1 μM in data set [1], in data set [2] and in data set [3] was greater than 1 h throughout. The “more unmetabolized amlexanox remaining compared to d2-amlexanox” value in data set [2] (mice liver microsomes, after 60 min) is “about 8%”; in data set [3] (human liver microsomes, after 60 min), “about 8%”.

These data come from article PMC6525014 (Journal of labelled compounds & radiopharmaceuticals, 2019).
